PKA-R2B activ – activators of PKA-R2B holoenzyme, primary screen, biochemical, fluorescence polarization, Cy5-IP20, human. 0.079% of 340,000 active. cAMP-dependent protein kinase catalytic subunit beta (Homo sapiens) + cAMP-dependent …. PKA-R2B holoenzyme dissociation; R2B truncated from residue 108, S112A mutant; 0% DMSO only, 100% 113 µM cGMP. activation, % at 11.4 µM. AID 504700, 2011;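 active means activation above a cutoff set at the mean over all compounds plus 3 SD, cut at about 18% in these data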;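 further: higher means more holoenzyme dissociation and a rise in polarization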
TPT1 inhibitor – Candida albicans TPT1 enzyme inhibitors, primary screen, biochemical, fluorescence polarization | tRNA 2'-phosphotransferase TPT1 (Candida albicans SC5314) | recombinant caTPT1, FP RNA substrate dephosphorylation | inhibition, % at 5 µM | 0.81% of 300,000 active | AID 1962, 2009;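 active means inhibition above the mean of all tested compounds plus 3 SD, set per screening campaign, cut at about 24% in these data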;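 further: plate controls were DMSO alone for no effect and ferristatin control at 100 nM for full effect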
Rpn11 block – Rpn11 (PSMD14) deubiquitinase inhibitors, primary screen, biochemical, fluorescence polarization, uHTS. human 26S proteasome, Ub4-pepOG fluorescence polarization; 20S core pre-blocked with epoxomicin. calls only at 20 µM. 0.59% of 360,000 active;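 active means inhibition at 20 µM, scaled to each plate's controls, above about 33%, limit read from the data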
CSN inh – inhibitors of CSN-mediated cullin deneddylation, primary screen, biochemical, fluorescence polarization, uHTS. inhibition, % at 12.5 µM. 0.38% of 360,000 active. Purified CSN, SCF-Nedd8-OG deneddylation. COP9 signalosome complex subunit 5 (Homo sapiens), Q92905;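 active means pattern-corrected inhibition above about 35%, with an unprinted fluorescence ratio check between 0.5 and 1.5, limit read from the data, passing the limit was not always enough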;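 further: 0% = enzyme with substrate and 100% = substrate without enzyme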
Target sequence (Q92905 whole entry, looked up, one chain of several): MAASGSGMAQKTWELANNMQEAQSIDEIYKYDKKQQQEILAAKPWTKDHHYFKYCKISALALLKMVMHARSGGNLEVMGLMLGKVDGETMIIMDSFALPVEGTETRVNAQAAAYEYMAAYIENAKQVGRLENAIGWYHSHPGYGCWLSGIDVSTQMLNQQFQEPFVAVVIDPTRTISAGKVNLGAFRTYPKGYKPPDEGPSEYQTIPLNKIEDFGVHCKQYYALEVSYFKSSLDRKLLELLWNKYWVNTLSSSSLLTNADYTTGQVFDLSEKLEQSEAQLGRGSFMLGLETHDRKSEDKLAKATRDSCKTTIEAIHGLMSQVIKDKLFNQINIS
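Material: purified human Csn5 enzyme expressed in HEK293T cells / Medium: Tris buffer pH 7.5, NaCl, DTT, Tween-20, trehalose, ovalbumin / Compound dosing: 12.5 µM single point / Schedule: 90 min incubation of compound, enzyme and substrate at room temperature / Signal: fluorescence polarization of the substrate / Control set: no-enzyme wells high, enzyme-with-substrate wells low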
PKA-R1A activ – activators of PKA-R1A holoenzyme, primary screen, biochemical, fluorescence polarization, Cy5-IP20, bovine R1A, mouse PKAc | cAMP-dependent protein kinase type I-alpha regulatory subunit (Bos taurus) + … | PKA-R1A dissociation; scaled: DMSO 0%, 113 µM cGMP 100% | activation, % at 11.4 µM | 0.083% of 340,000 active | AID 504707, 2011;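 active means percent activation above the mean of all tested compounds plus 3 SD, cut at about 19% in these data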;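 further: higher means more PKAc released from R1A so a rise in polarization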
HNF4A DNA FP – change in binding of human HNF4A to DNA, primary screen, biochemical, fluorescence polarization, FITC-DNA | 0.3% of 360,000 active | Hepatocyte nuclear factor 4-alpha (Homo sapiens), P41235 | 1 h | activity change, % at 10 µM | AID 1224865, 2016; in the data active means activity change above about 30%, passing the limit was not always enough
* = called active by the depositor; i = inactive; . = not tested or not shown; + = active, no number. A selection: hits, their analogues and other compounds. The true share with any hit is near 1.6%.

SMILES	PKA-R2B activ	TPT1 inhibitor	Rpn11 block	CSN inh	PKA-R1A activ	HNF4A DNA FP
Cc1cccc(C)c1-n1nnnc1C(c1ccnc2ccccc12)N(CCN(C)C)Cc1ccccc1 (stereo unspecified)	.	.	.	0	.	5
CC(CC(=O)Nc1ccc(S(=O)(=O)N2CCOCC2)cc1)c1ccccc1 (stereo unspecified)	2	-3	i	-6	-12	-1
CC1Sc2ccc(S(=O)(=O)N3CCC(C(=O)Nc4ccc(Cl)cc4)CC3)cc2NC1=O (stereo unspecified)	-1	14	.	9	0	41*
C/C(=N\Nc1ccc([N+](=O)[O-])cc1)c1cccc(N)c1	2	13	i	3	-1	12
Cc1cc(C)c(C(=O)OCC(=O)Nc2cccc(S(=O)(=O)N3CCCCC3)c2)c(C)c1	-7	2	i	+	-8	-4
O=C(CN1CCSCC1)N/N=C/c1ccc(F)c(F)c1	3	-2	i	1	9	2
O=C1NC(=O)/C(=C\c2ccc(OCc3cnc(Cl)s3)cc2)S1	1	0	i	37*	0	-6
CCCCC(CC)CNC(=O)c1[nH]c(C)c(C(C)=O)c1C (stereo unspecified)	-22	4	i	-1	-15	-1
N#C/C(=C/c1ccc(N2CCOCC2)o1)C(=O)Nc1ccccc1	-5	.	.	-61	10	210
CCN(CC)S(=O)(=O)c1cccc(C(=O)N/N=C/c2ccc(O)c(O)c2O)c1	-13	10	i	-12	-15	3
O=C(CCNC(=O)C1CCN(S(=O)(=O)c2ccccc2)CC1)NCc1cccc(C(F)(F)F)c1	-8	-3	i	2	7	38*
COc1cccc(OC)c1-c1nn2c(-c3cc(-c4ccccc4)n[nH]3)nnc2s1	8	15	i	i	-14	225*
CC(=O)Nc1cc(-c2cccc(C(=O)NCCN(C)C)c2)cn2c(-c3ccc(F)c(Cl)c3)cnc12	.	.	i	82*	.	6
Cc1cccc(NC(=S)N2CCN(c3ccc(F)cc3)CC2)c1	2	2	i	1	-3	0
COC(=O)Cn1c(C)c(/C=C/c2cc[n+](C)cc2)c2ccccc21	2	.	.	70*	-1	128
COc1cc(-c2cc(O)c(-c3ccc4ccccc4n3)c(=O)[nH]2)cc(OC)c1OC	1	.	.	58*	-4	135
C=CCNC(=O)/C(C#N)=C/c1c(N2CCCCCC2)nc2ccccn2c1=O	1	2	i	57*	6	1
COc1cc2c(cc1OC)C(c1ccc(-c3cc(Cl)ccc3Cl)o1)=NCC2	-2	22	i	6	-2	38*
O=C(Nc1ccc(Cl)c([N+](=O)[O-])c1)c1ccc(NCCCN2CCOCC2)c([N+](=O)[O-])c1	-10	16	+	5	-4	30
O=c1ccc2cc3c([nH]c4ccc(Br)cc43)oc-2c1O	-6	14	+	29	0	87
CCOc1ccc(NC2OCC(O)C(O)C2O)c([N+](=O)[O-])c1 (stereo unspecified)	-12	-3	i	8	-16	0
COc1ccc(CCNC(=O)CSc2nn(-c3ccccc3)c(=S)s2)cc1OC	12	-2	i	6	-4	-1
CC1CCCC(C)N1C(=O)CSc1nc(N)cc(N)n1 (stereo unspecified)	1	1	i	1	0	53*
CCCCCCCC(=O)N/N=C(\C)c1cccnc1	-6	-6	i	58*	-4	-3
Cc1ccc(CNC(=O)c2nnn(CC(=O)Nc3cccc(C)c3C)c2N)cc1	-14	-1	i	36*	-8	-3
SMILES	PKA-R2B activ	TPT1 inhibitor	Rpn11 block	CSN inh	PKA-R1A activ	HNF4A DNA FP
COc1cc(C(=O)NCCSc2ccc(Br)cc2)cc(OC)c1OC	2	0	i	70*	1	1
CCN(CC)C(=O)C1=C(C)N(Cc2ccc(OC)cc2)C(=O)C(CC(=O)NCCc2ccccn2)C1 (stereo unspecified)	1	.	i	85*	9	1
Cc1cc(=O)oc(C)c1C(=O)n1nc(C)c2c1C[C@@H]1[C@H]2C1(C)C	0	-4	i	3	-1	52*
O=C1C2C3C=CC(C3)C2C(=O)N1CCN1CCN(Cc2ccc([N+](=O)[O-])cc2)CC1 (stereo unspecified)	-3	-2	i	2	0	3
CCOc1ccccc1C(=O)NCC(=O)OCC(=O)c1c(N)n(C)c(=O)n(C)c1=O	11	.	i	-1	3	3
C=CC#CC[N+]1(CC#Cc2ccccc2)CCOCC1	-2	.	+	166*	-7	189
Cc1nc(S/C(=C\c2ccc(OCc3ccccc3Cl)cc2)C(=O)O)n[nH]1	-7	-4	i	-2	6	2
Cc1c2c(cc3c1[nH]c1ccccc13)C=NCC2	9	.	.	65*	-3	64*
CC1(C)N=C(N)N=C(N)N1c1ccc(OCCCOc2ccccc2)c(Cl)c1	-5	0	i	2	-3	50*
Cc1ccc(S(=O)(=O)Nc2ccccc2C(C(=O)OC(C)(C)C)C(=O)OC(C)(C)C)cc1	.	.	.	-4	.	1
O=C(NCc1ccccc1CN1CCCC1)c1cc2ccccc2o1	0	.	i	-1	4	5
CCCCc1nc2ccccc2c(NC(=O)CNC(C)(C)C)c1CCC	-6	-3	i	-1	4	2
Cc1ccc(C)c(S(=O)(=O)N2CCCC2CNC(=O)C(=O)NCC2CCCO2)c1 (stereo unspecified)	-5	-2	i	5	-8	34*
COc1ccccc1/C=C1\SC(=S)N(CCC(=O)Nc2ccc(C(=O)O)c(O)c2)C1=O	-2	0	i	6	7	-6
CCOc1cc(S(=O)(=O)NC2CC2)c(OCC)cc1-n1cnnn1	5	0	i	1	0	3
Cc1ccc(NC(=O)Nc2ccc3c(c2)N(C)C(=O)CS3)nc1	-6	2	i	7	0	12
Nc1nc(N)n(-c2ccccc2)c(=Nc2ccccc2)n1	-4	-1	i	4	-5	0

Bioassay records: PubChem BioAssay, several laboratories
